Data on 19 compounds can be found in ChEMBL document CHEMBL2086343, “Design, synthesis and antibacterial activity of minor groove binders: the role of non-cationic tail groups” (Eur J Med Chem, 2012).

Converted amounts (≈) assume the structure as drawn. The source made the active and inactive calls. No cut-off for these calls is given here.

One data set deals with Staphylococcus aureus. Nature of the data set: Antibacterial activity against Staphylococcus aureus. The class given is functional.
Another data set concerns the target hERG (KCNH2) (Homo sapiens, UniProt Q12809). Nature of the data set: Displacement of [3H]astemizole from human hERG transfected in HEK293 cells at 10 uM after 1 hr by scintillation counter. Format: cell-based. The following applies: HEK293 cells transfected with human hERG, probe [3H]astemizole. An outline of the steps:
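Membranes came from hERG-transfected HEK293 cells (grown at 37 °C, 5% CO₂), homogenised and spun at 200,000 g. About 200,000 cells per tube were incubated 1 h at 30 °C with 0.5 nM [³H]astemizole and compound at 10 µM in HEPES pH 7.4 buffer. Non-specific binding was set with 10 µM unlabelled astemizole. Samples were filtered (GF/B) and counted by scintillation. Triplicates, n = 3.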
(In general: Displacement assays read how much labelled ligand stays bound in the presence of the test substance.)

Data set [1] deals with Nucleic Acid. As to the kind of experiment: Binding affinity to HexA DNA at <10 uM after 30 mins by DNase 1 footprinting assay. The class given is nucleic-acid assay. An outline of the steps: (§1)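 DNase I footprinting used 3'-end radiolabelled DNA (<10 nM) in 10 mM Tris-HCl pH 7.5 with 0.1 mM EDTA. It was incubated with ligand for at least 30 min at room temperature, then digested 1 min with about 0.01 units/mL DNase I (with NaCl, MgCl₂, MnCl₂). Fragments were resolved on 8% denaturing polyacrylamide/8 M urea gels and read by phosphorimaging.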

Data set [2] concerns Nucleic Acid. Nature of the data set: Binding affinity to 5'GCGATATATGCG3' DNA sequence assessed as change in melting temperature by thermal denaturation assay. Format: nucleic-acid assay. An outline of the steps:
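Oligonucleotide and its complement at 6×10^-6 M, mixed with MGB at the chosen ratio, in 10 mM PBS pH 7.4 with 50 mM NaCl. Heated 10→80 °C and cooled 80→10 °C at 0.5 °C/min. Absorbance was read at 260 nm, and Tm was taken from the derivative maxima.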

For data set [3], the system named is Nucleic Acid. Nature of the data set: Binding affinity to HexB DNA at <10 uM after 30 mins by DNase 1 footprinting assay. Format: nucleic-acid assay.
For data set [4], the system named is Nucleic Acid. As to the kind of experiment: Binding affinity to HexRev DNA at <10 uM after 30 mins by DNase 1 footprinting assay. Format: nucleic-acid assay. An outline of the steps: as §1

hERG (KCNH2), sequence (Q12809 whole entry): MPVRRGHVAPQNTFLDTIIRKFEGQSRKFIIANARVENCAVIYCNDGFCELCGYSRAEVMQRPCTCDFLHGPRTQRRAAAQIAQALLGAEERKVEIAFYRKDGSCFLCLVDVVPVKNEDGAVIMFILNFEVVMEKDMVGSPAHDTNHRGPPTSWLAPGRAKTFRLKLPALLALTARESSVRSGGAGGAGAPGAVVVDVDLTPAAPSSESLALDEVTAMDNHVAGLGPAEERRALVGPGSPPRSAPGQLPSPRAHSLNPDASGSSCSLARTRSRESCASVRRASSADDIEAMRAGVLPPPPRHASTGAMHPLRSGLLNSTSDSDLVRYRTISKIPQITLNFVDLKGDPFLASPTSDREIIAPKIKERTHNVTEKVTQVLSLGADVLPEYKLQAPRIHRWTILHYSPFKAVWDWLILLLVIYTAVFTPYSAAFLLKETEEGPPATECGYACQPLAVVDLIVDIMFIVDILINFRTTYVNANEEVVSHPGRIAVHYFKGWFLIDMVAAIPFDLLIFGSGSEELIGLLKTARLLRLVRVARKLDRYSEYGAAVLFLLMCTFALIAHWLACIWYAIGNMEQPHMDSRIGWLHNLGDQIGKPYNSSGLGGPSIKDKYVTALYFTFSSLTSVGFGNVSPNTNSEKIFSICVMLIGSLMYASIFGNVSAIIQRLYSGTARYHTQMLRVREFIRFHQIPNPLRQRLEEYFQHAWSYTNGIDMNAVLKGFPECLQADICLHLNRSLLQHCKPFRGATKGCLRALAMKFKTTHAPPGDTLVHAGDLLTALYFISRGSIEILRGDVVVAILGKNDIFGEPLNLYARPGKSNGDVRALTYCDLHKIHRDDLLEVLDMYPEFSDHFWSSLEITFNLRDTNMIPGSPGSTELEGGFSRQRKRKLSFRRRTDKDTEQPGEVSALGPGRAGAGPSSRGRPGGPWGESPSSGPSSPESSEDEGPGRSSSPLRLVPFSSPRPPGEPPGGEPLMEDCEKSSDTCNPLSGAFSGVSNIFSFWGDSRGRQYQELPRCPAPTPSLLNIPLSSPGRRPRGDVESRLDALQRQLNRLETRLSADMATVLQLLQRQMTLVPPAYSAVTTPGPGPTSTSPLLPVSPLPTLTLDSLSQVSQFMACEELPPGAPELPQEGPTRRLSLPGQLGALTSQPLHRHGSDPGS

The MIC is the lowest concentration found to suppress growth. In the case of `CN/C(=C\[N+](=O)[O-])NCCNC(=O)c1cc(NC(=O)c2cc(NC(=O)c3ccc(/C=C/c4cccc(OC)c4)cc3)cn2C)cn1C`, in the data set with Staphylococcus aureus, the MIC entry is “inactive”.
The same measure, in the same setting: then `COc1ccc(/C=C/c2ccc(C(=O)Nc3cc(C(=O)Nc4cc(C(=O)NCCO)n(C)c4)n(C)c3)cn2)cc1`, with “inactive”.
By inhibition is commonly meant the drop in the measured response relative to a control, in per cent. Low values mean a response near the control, high ones a response far below the control. On hERG (KCNH2), `COc1cccc(/C=C/c2ccc(C(=O)Nc3cc(C(=O)Nc4cc(C(=O)NCCNC(=N)N)n(C)c4)n(C)c3)cc2)c1` returned an inhibition at 1 h, 10 µM of 69%. The minimum inhibitory concentration (MIC) against Staphylococcus aureus was 25 µM (≈ 14.6 µg/mL).
The matching figures for `COc1cccc(/C=C/c2ccc(C(=O)Nc3cc(C(=O)Nc4cc(C(=O)NCCNC(=O)OC(C)(C)C)n(C)c4)n(C)c3)cc2)c1`: 36% and “inactive”.
The matching figures for `CN/C(=N\C#N)NCCNC(=O)c1cc(NC(=O)c2cc(NC(=O)c3ccc(/C=C/c4cccc(OC)c4)cc3)cn2C)cn1C`: 58% and “inactive”.
`Cn1cc(NC(=O)c2cc(NC(=O)c3ccc(/C=C/c4cnc5ccccc5c4)cc3)cn2C)cc1C(=O)NCCNC(=O)C(F)(F)F` displayed an inhibition at 1 h, 10 µM on hERG (KCNH2) of 24%. In addition, the MIC against Staphylococcus aureus amounted to 12.5 µM (≈ 8.22 µg/mL).
Compound `CN(C)CCCNC(=O)c1cc(NC(=O)c2cc(NC(=O)c3ccc(/C=C/c4cnc5ccccc5c4)cc3)cn2C)cn1C` gave an inhibition at 1 h, 10 µM on hERG (KCNH2) of 60%. In the data set on Staphylococcus aureus, the MIC was found to be 25 µM (≈ 15.1 µg/mL).
The matching figures for `CN/C(=N\C#N)NCCNC(=O)c1cc(NC(=O)c2cc(NC(=O)c3ccc(/C=C/c4cnc5ccccc5c4)cc3)cn2C)cn1C`: 54% and “inactive”.
For the compound `COc1cccc(/C=C/c2ccc(C(=O)Nc3cc(C(=O)Nc4cc(C(=O)NCCOC(C)=O)n(C)c4)n(C)c3)cc2)c1`, the MIC result in the data set on Staphylococcus aureus is “inactive”.
Regarding `COc1cccc(/C=C/c2ccc(C(=O)Nc3cc(C(=O)Nc4cc(C(=O)NCCN5CCOCC5)n(C)c4)n(C)c3)cc2)c1`, the inhibition at 1 h, 10 µM on hERG (KCNH2) was determined as 65%. This compound also gave an MIC against Staphylococcus aureus of 2 µM (≈ 1.22 µg/mL).
As usually defined, the ΔTm is the shift of the melting midpoint relative to a reference. Consider `Cn1cc(NC(=O)c2cc(NC(=O)c3ccc(/C=C/c4cnc5ccccc5c4)cc3)cn2C)cc1C(=O)NCCNC(=N)N`, for which the outcome in the data set on Nucleic Acid [1], in the data set on Nucleic Acid [3] and with Nucleic Acid [4] was Active. Also, in the data set on Staphylococcus aureus, inhibition of growth (MIC) required 7.8 µM (≈ 4.71 µg/mL). In the data set with Nucleic Acid [2], the ΔTm was determined as 29 °C.
Consider `COc1ccc(/C=C/c2ccc(C(=O)Nc3cc(C(=O)Nc4cc(C(=O)NCCNC(=N)N)n(C)c4)n(C)c3)cn2)cc1`, for which the MIC result in the data set with Staphylococcus aureus is “inactive”.
For the compound `CN/C(=C\[N+](=O)[O-])NCCNC(=O)c1cc(NC(=O)c2cc(NC(=O)c3ccc(/C=C/c4cnc5ccccc5c4)cc3)cn2C)cn1C`, the outcome in the data set on Nucleic Acid [1], in the data set on Nucleic Acid [3] and in the data set with Nucleic Acid [4] was Active. In addition, the inhibition at 1 h, 10 µM at hERG (KCNH2) was determined as 51%. The MIC against Staphylococcus aureus amounted to 2.5 µM (≈ 1.65 µg/mL). Besides, the ΔTm in the data set on Nucleic Acid [2] turned out to be 16 °C.
On hERG (KCNH2), `Cn1cc(NC(=O)c2cc(NC(=O)c3ccc(/C=C/c4cnc5ccccc5c4)cc3)cn2C)cc1C(=O)NCCN1CCOCC1` [MGB-BP-3] had an inhibition at 1 h, 10 µM of 65%. In the data set with Staphylococcus aureus, this compound yielded a minimal inhibitory concentration (MIC) of 0.12 µM (≈ 0.0758 µg/mL).
The matching figures for `COc1ccc(/C=C/c2ccc(C(=O)Nc3cc(C(=O)Nc4cc(C(=O)NCCN5CCOCC5)n(C)c4)n(C)c3)cn2)cc1`: 58% and 6.25 µM (≈ 3.82 µg/mL).
The matching figures for `Cn1cc(NC(=O)c2cc(NC(=O)c3ccc(/C=C/c4cnc5ccccc5c4)cc3)cn2C)cc1C(=O)NCCN`: 55% and “inactive”.
In the case of `COc1ccc(/C=C/c2ccc(C(=O)Nc3cc(C(=O)Nc4cc(C(=O)NCCOC(C)=O)n(C)c4)n(C)c3)cn2)cc1`, the MIC result in the data set with Staphylococcus aureus was “inactive”.
On the same count and under the same terms, then `CN/C(=C\[N+](=O)[O-])NCCNC(=O)c1cc(NC(=O)c2cc(NC(=O)c3ccc(/C=C/c4ccc(OC)cc4)nc3)cn2C)cn1C`, with 31 µM (≈ 19.9 µg/mL).
`COc1cccc(/C=C/c2ccc(C(=O)Nc3cc(C(=O)Nc4cc(C(=O)NCCO)n(C)c4)n(C)c3)cc2)c1`: the inhibition at 1 h, 10 µM on hERG (KCNH2) came to 32%. Moreover, the MIC result in the data set on Staphylococcus aureus was “inactive”.
